Experimental data: ChEMBL document CHEMBL2384929, “Synthesis and biological evaluation of fluoro analogues of antimitotic phenstatin” (Bioorg Med Chem, 2013)
pIC50: −log10 of the molar value.

How the values were obtained:
[1] = organism: Ovis aries; test: Inhibition of sheep brain tubulin assembly at 100 uM by DAPI staining-based fluorescence assay
How it was run: (§1)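 Tubulin from sheep brain, purified by two assembly–disassembly cycles, at about 2–3 mg/mL in 0.1 M MES, 0.5 mM MgCl2, 1 mM EGTA, 1 mM GTP, pH 6.6. Assembly followed by DAPI fluorescence at 37 °C. Single-point inhibition tested at 100 µM. IC50 is the concentration halving the assembly rate relative to no compound, mean of two experiments, with reference inhibitors run the same day.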

[2] = system: RXF 393; test: Cytotoxicity against human RXF393 cells assessed as growth inhibition after 48 hrs by SRB assay; type: functional; conditions: RXF 393, 48 h
How it was run: (§2)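 Run in the NCI 60 human tumour cell line panel. Cells exposed for 48 h, growth read by sulforhodamine B. Compounds were first screened at a single 10 µM dose, and those meeting preset threshold inhibition criteria went on to the 5-dose screen. GI50 is the molar concentration giving 50% growth inhibition.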

[3] = system: MDA-MB-231; test: Cytotoxicity against human MDA-MB-231 cells assessed as growth inhibition after 48 hrs by SRB assay; type: functional; conditions: MDA-MB-231, 48 h; how it was run: as §2
[4] = system: SN12C; test: Cytotoxicity against human SN12C cells assessed as growth inhibition after 48 hrs by SRB assay; type: functional; how it was run: as §2
[5] = system: HL-60(TB); test: Cytotoxicity against human HL-60(TB) cells assessed as growth inhibition after 48 hrs by SRB assay; type: functional; conditions: HL-60, 48 h
How it was run: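 NCI 60-human-cancer-cell-line screen; only compounds meeting predetermined threshold inhibition criteria in the single-dose test went on to the 5-dose screen. Cells exposed for 48 h and growth read by sulforhodamine B assay. GI50 is the molar concentration giving 50% growth inhibition of tumour cells.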

[6] = system: KM12; test: Cytotoxicity against human KM12 cells assessed as growth inhibition after 48 hrs by SRB assay; type: functional; conditions: KM12, 48 h; how it was run: as §2
[7] = system: Hs-578T; test: Cytotoxicity against human Hs578T cells assessed as growth inhibition after 48 hrs by SRB assay; type: functional; how it was run: as §2
[8] = system: HCT-15; test: Cytotoxicity against human HCT15 cells assessed as growth inhibition after 48 hrs by SRB assay; type: functional; conditions: HCT-15, 48 h; how it was run: as §2
[9] = system: SF-268; test: Cytotoxicity against human SF268 cells assessed as growth inhibition after 48 hrs by SRB assay; type: functional; conditions: SF-268, 48 h; how it was run: as §2
[10] = system: SF-539; test: Cytotoxicity against human SF539 cells assessed as growth inhibition after 48 hrs by SRB assay; type: functional; conditions: SF-539, 48 h; how it was run: as §2
[11] = system: BT-549; test: Cytotoxicity against human BT549 cells assessed as growth inhibition after 48 hrs by SRB assay; type: functional; conditions: BT-549, 48 h; how it was run: as §2
[12] = system: OVCAR-3; test: Cytotoxicity against human OVCAR3 cells assessed as growth inhibition after 48 hrs by SRB assay; type: functional; conditions: OVCAR-3, 48 h; how it was run: as §2
[13] = system: NCI-H522; test: Cytotoxicity against human NCI-H522 cells assessed as growth inhibition after 48 hrs by SRB assay; type: functional; conditions: NCI-H522, 48 h; how it was run: as §2
[14] = system: SK-OV-3; test: Cytotoxicity against human SKOV3 cells assessed as growth inhibition after 48 hrs by SRB assay; type: functional; conditions: SK-OV-3, 48 h; how it was run: as §2
[15] = system: SNB-75; test: Cytotoxicity against human SNB75 cells assessed as growth inhibition after 48 hrs by SRB assay; type: functional; conditions: SNB-75, 48 h; how it was run: as §2
[16] = system: SW-620; test: Cytotoxicity against human SW620 cells assessed as growth inhibition after 48 hrs by SRB assay; type: functional; conditions: SW-620, 48 h; how it was run: as §2
[17] = system: Malme-3M; test: Cytotoxicity against human MALME-3M cells assessed as growth inhibition after 48 hrs by SRB assay; type: functional; how it was run: as §2
[18] = system: MDA-MB-435; test: Cytotoxicity against human MDA-MB-435 cells assessed as growth inhibition after 48 hrs by SRB assay; type: functional; conditions: MDA-MB-435, 48 h; how it was run: as §2
[19] = system: ACHN; test: Cytotoxicity against human ACHN cells assessed as growth inhibition after 48 hrs by SRB assay; type: functional; how it was run: as §2
[20] = system: DU-145; test: Cytotoxicity against human DU145 cells assessed as growth inhibition after 48 hrs by SRB assay; type: functional; conditions: DU-145, 48 h; how it was run: as §2
[21] = system: NCI-H460; test: Cytotoxicity against human NCI-H460 cells assessed as growth inhibition after 48 hrs by SRB assay; type: functional; conditions: NCI-H460, 48 h; how it was run: as §2
[22] = system: K562; test: Cytotoxicity against human K562 cells assessed as growth inhibition after 48 hrs by SRB assay; type: functional; conditions: K562, 48 h; how it was run: as §2
[23] = system: SR; test: Cytotoxicity against human SR cells assessed as growth inhibition after 48 hrs by SRB assay; type: functional; how it was run: as §2
[24] = system: NCI-H23; test: Cytotoxicity against human NCI-H23 cells assessed as growth inhibition after 48 hrs by SRB assay; type: functional; conditions: NCI-H23, 48 h; how it was run: as §2
[25] = system: SNB-19; test: Cytotoxicity against human SNB19 cells assessed as growth inhibition after 48 hrs by SRB assay; type: functional; conditions: SNB-19, 48 h; how it was run: as §2
[26] = system: PC-3; test: Cytotoxicity against human PC3 cells assessed as growth inhibition after 48 hrs by SRB assay; type: functional; conditions: PC-3, 48 h; how it was run: as §2
[27] = system: NCI/ADR-RES; test: Cytotoxicity against human NCI/ADR-RES cells assessed as growth inhibition after 48 hrs by SRB assay; type: functional; how it was run: as §2
[28] = system: CCRF-CEM; test: Cytotoxicity against human CCRF-CEM cells assessed as growth inhibition after 48 hrs by SRB assay; type: functional; how it was run: as §2
[29] = Inhibition of sheep brain tubulin assembly by DAPI staining-based fluorescence assay; set-up: species or system Ovis aries; how it was run: as §1
[30] = system: M14; test: Cytotoxicity against human M14 cells assessed as growth inhibition after 48 hrs by SRB assay; type: functional; conditions: M14, 48 h; how it was run: as §2
[31] = system: HCC 2998; test: Cytotoxicity against human HCC2998 cells assessed as growth inhibition at 10 uM after 48 hrs by SRB assay; type: functional; conditions: HCC 2998, 48 h, read-out: GI
How it was run: (§3)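 Single-dose NCI 60-cell screen at 10 µM with 48 h exposure and sulforhodamine B read-out. Values are percentage growth per cell line. A summary ratio counts cell lines with 0–50% growth over all cell lines tested.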

[32] = system: SR; test: Cytotoxicity against human SR cells assessed as growth inhibition at 10 uM after 48 hrs by SRB assay; type: functional; conditions: read-out: GI; how it was run: as §3
[33] = system: K562; test: Cytotoxicity against human K562 cells assessed as growth inhibition at 10 uM after 48 hrs by SRB assay; type: functional; conditions: K562, 48 h, read-out: GI; how it was run: as §3
[34] = system: MDA-MB-435; test: Cytotoxicity against human MDA-MB-435 cells assessed as growth inhibition at 10 uM after 48 hrs by SRB assay; type: functional; conditions: MDA-MB-435, 48 h, read-out: GI; how it was run: as §3
[35] = system: MDA-MB-468; test: Cytotoxicity against human MDA-MB-468 cells assessed as growth inhibition at 10 uM after 48 hrs by SRB assay; type: functional; conditions: MDA-MB-468, 48 h, read-out: GI; how it was run: as §3
[36] = system: NCI-H522; test: Cytotoxicity against human NCI-H522 cells assessed as growth inhibition at 10 uM after 48 hrs by SRB assay; type: functional; conditions: NCI-H522, 48 h, read-out: GI; how it was run: as §3
[37] = system: MCF7; test: Cytotoxicity against human MCF7 cells assessed as growth inhibition at 10 uM after 48 hrs by SRB assay; type: functional; conditions: MCF7, 48 h, read-out: GI; how it was run: as §3
[38] = system: M14; test: Cytotoxicity against human M14 cells assessed as growth inhibition at 10 uM after 48 hrs by SRB assay; type: functional; conditions: M14, 48 h, read-out: GI; how it was run: as §3
[39] = system: SW-620; test: Cytotoxicity against human SW620 cells assessed as growth inhibition at 10 uM after 48 hrs by SRB assay; type: functional; conditions: SW-620, 48 h, read-out: GI; how it was run: as §3
[40] = system: HL-60(TB); test: Cytotoxicity against human HL-60(TB) cells assessed as growth inhibition at 10 uM after 48 hrs by SRB assay; type: functional; conditions: HL-60, 48 h, read-out: GI
How it was run: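 Single high dose of 10 µM in the NCI 60-cell disease-oriented human tumour panel, with 48 h exposure and sulforhodamine B read-out of percentage growth.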

[41] = system: KM12; test: Cytotoxicity against human KM12 cells assessed as growth inhibition at 10 uM after 48 hrs by SRB assay; type: functional; conditions: KM12, 48 h, read-out: GI; how it was run: as §3
[42] = system: HCT-15; test: Cytotoxicity against human HCT15 cells assessed as growth inhibition at 10 uM after 48 hrs by SRB assay; type: functional; conditions: HCT-15, 48 h, read-out: GI; how it was run: as §3
[43] = system: NCI/ADR-RES; test: Cytotoxicity against human NCI/ADR-RES cells assessed as growth inhibition at 10 uM after 48 hrs by SRB assay; type: functional; conditions: read-out: GI; how it was run: as §3

## COc1ccc(C(=O)c2ccc(OC)c(NC(C)=O)c2OC)cc1F
[1]
  inhibition: 3%

## COc1ccc(C(=O)c2cc(F)c(F)c(OC)c2F)c(OC)c1N
[1]
  inhibition: 89%
[2]
  GI50: 4.51 µM
[3]
  GI50: 8.55 µM
[4]
  GI50: 5.81 µM
[5]
  GI50: 3.69 µM
[6]
  GI50: 0.89 µM
[7]
  GI50: 3.78 µM
[8]
  GI50: 2.98 µM
[9]
  GI50: 6.54 µM
[10]
  GI50: 3.59 µM
[11]
  GI50: 34.1 µM
[12]
  GI50: 2.09 µM
[13]
  GI50: 0.752 µM
[14]
  GI50: 8.37 µM
[15]
  GI50: 1.7 µM
[16]
  GI50: 2.84 µM
[17]
  GI50: 11.5 µM
[18]
  GI50: 0.407 µM
[19]
  GI50: 7.9 µM
[20]
  GI50: 3.91 µM
[21]
  GI50: 3 µM
[22]
  GI50: 1.83 µM
[23]
  GI50: 0.961 µM
[24]
  GI50: 30.7 µM
[25]
  GI50: 5.47 µM
[26]
  GI50: 10.2 µM
[27]
  GI50: 1.67 µM
[28]
  GI50: 3.35 µM
[29]
  pIC50: 4.53

## COc1ccc(C(=O)c2cc(F)c(F)c(OC)c2F)cc1O
[1]
  inhibition: 88%
[2]
  GI50: 2.47 µM
[3]
  GI50: 2.09 µM
[4]
  GI50: 5.16 µM
[5]
  GI50: 2.02 µM
[6]
  GI50: 1.03 µM
[7]
  GI50: 1.6 µM
[8]
  GI50: 1.76 µM
[9]
  GI50: 3.85 µM
[10]
  GI50: 2.47 µM
[11]
  GI50: 3.13 µM
[12]
  GI50: 1.5 µM
[13]
  GI50: 1.34 µM
[14]
  GI50: 2.44 µM
[15]
  GI50: 1.74 µM
[16]
  GI50: 0.703 µM
[17]
  GI50: 9.53 µM
[18]
  GI50: 0.285 µM
[19]
  GI50: 6.84 µM
[20]
  GI50: 2.08 µM
[21]
  GI50: 2.23 µM
[22]
  GI50: 0.186 µM
[23]
  GI50: 0.969 µM
[24]
  GI50: 3.75 µM
[25]
  GI50: 4.39 µM
[26]
  GI50: 3.72 µM
[27]
  GI50: 0.789 µM
[30]
  GI50: 0.804 µM
[28]
  GI50: 3.31 µM
[29]
  pIC50: 4.55

## COc1cc([C@@H]2c3cc4c(cc3C[C@H]3COC(=O)[C@@H]32)OCO4)cc(OC)c1OC [DESOXYPODOPHYLLOTOXIN]
[1]
  inhibition: 100%
[29]
  pIC50: 5.75

## COc1ccc(C(=O)c2ccc(OC)c(N)c2OC)cc1F
[1]
  inhibition: 45%
[31]
  inhibition of growth at 10 µM: 72%
[32]
  inhibition of growth at 10 µM: 61%
[33]
  inhibition of growth at 10 µM: 71%
[34]
  inhibition of growth at 10 µM: 100%
[35]
  inhibition of growth at 10 µM: 81%
[36]
  inhibition of growth at 10 µM: 45%
[37]
  inhibition of growth at 10 µM: 52%
[38]
  inhibition of growth at 10 µM: 43%
[39]
  inhibition of growth at 10 µM: 77%
[40]
  inhibition of growth at 10 µM: 49%
[41]
  inhibition of growth at 10 µM: 59%
[42]
  inhibition of growth at 10 µM: 53%

## COc1ccc(C(=O)c2cc(F)c(F)c(OC)c2F)c(O)c1O
[1]
  inhibition: 93%
[29]
  pIC50: 4.54

## COc1ccc(C(O)c2cc(F)c(F)c(OC)c2F)cc1O (stereo not drawn)
[1]
  inhibition: 49%
[43]
  inhibition of growth at 10 µM: 35%
[32]
  inhibition of growth at 10 µM: 33%
[33]
  inhibition of growth at 10 µM: 41%
[36]
  inhibition of growth at 10 µM: 53%
[41]
  inhibition of growth at 10 µM: 26%
